Compound activity as filed in PubChem.
MC4R ag barr: human MC4R agonism via beta-arrestin; actives 0.98% (n = 360,000); U2OS MC4R beta-arrestin complementation, luminescence; percent of melanotan II response, DMSO zero; activation, % at 8.9 µM; P32245;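 active = activation above a per-plate cutoff, the mean activation of sample wells on that plate plus 3 SD, cut at about 8% in these data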
Target sequence (P32245 whole entry, looked up): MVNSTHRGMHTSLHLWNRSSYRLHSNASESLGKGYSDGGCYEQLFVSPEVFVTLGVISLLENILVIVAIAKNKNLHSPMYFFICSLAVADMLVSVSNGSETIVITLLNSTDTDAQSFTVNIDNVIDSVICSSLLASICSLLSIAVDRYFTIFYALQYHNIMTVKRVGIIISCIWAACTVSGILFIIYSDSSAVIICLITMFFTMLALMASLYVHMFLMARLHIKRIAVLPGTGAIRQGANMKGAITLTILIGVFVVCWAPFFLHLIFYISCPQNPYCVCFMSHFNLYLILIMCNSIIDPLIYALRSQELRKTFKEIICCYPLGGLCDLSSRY
MOR-DOR ag: agonists of human mu-delta opioid receptor heterodimerization. P35372+P41143. cells, OPRM1-OPRD1 heterodimerization, luminescence. activation, % at 9.3 µM. actives 0.3% (n = 340,000). AID 504326; in the data active = activation above about 18%
MC4R antagonist: antagonists of human melanocortin 4 receptor (MC4R). actives 0.48% (n = 360,000). P32245. AID 540295. inhibition, % at 6.5 µM. MC4R-expressing cells, MTII-stimulated cAMP, LANCE TR-FRET;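 active = inhibition above its plate's cutoff, the mean of tested wells on that plate plus 3 SD, cut at about 29% in these data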
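System – human MC4R-expressing U2OS cells · Also added – Melanotan II · Dosing – one concentration, 6.5 µM nominal · Timing – 30-min compound, 1-h challenge, 1-h detection, room temperature · Measured by – Eu-cAMP/anti-cAMP TR-FRET, emission 671 nm · Replicates – singlicate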
HTR5A inv ag: counter-screen for OPRM1-OPRD1 inverse agonists: human HTR5A inverse agonism; P47898; inhibition, % at 9.3 µM; actives 0.083% (n = 340,000); HTR5A cell line, luminescence; in the data active = inhibition mostly above about 23%, no sharp cut-off; inactive = mostly below about 18%
MOR-DOR inv ag: mu-delta opioid heterodimer inverse agonism | inhibition, % at 9.3 µM | cell-based MOR-DOR heterodimer luminescence | actives 0.21% (n = 340,000) | P35372+P41143; in the data active = inhibition above about 22%, passing the limit was not always enough
HTR5A ag ctr: counter-screen for OPRM1-OPRD1 agonists: human HTR5A agonism. P47898. actives 0.61% (n = 340,000). HTR5A agonist assay, luminescence, cell-based. AID 504692. activation, % at 9.3 µM; in the data active = activation mostly above about 9.5%, no sharp cut-off; inactive = mostly below about 7.6%
A number is an active result; – = inactive. Compounds with a hit are over-represented: about 2.4% of the library has one in this group of screens.

SMILES | MC4R ag barr | MOR-DOR ag | MC4R antagonist | HTR5A inv ag | MOR-DOR inv ag | HTR5A ag ctr
O=C(Nc1ccc(N2CCCCC2)c(C(=O)O)c1)c1ccco1 | – | – | – | – | – | 10
Cc1ccc(NC(=O)c2ccc(CSc3nnc(C)s3)cc2)cc1 | – | – | – | – | – | –
NNC(=S)Nc1c(F)cc(F)cc1Br | – | – | – | – | – | –
CC1CCN(CCNC(=O)c2ccc3c(=O)n(Cc4ccc(Cl)cc4)c(=S)[nH]c3c2)CC1 | 9.9 | – | – | – | – | –
O=C(CSc1nc(-c2ccco2)cc(C(F)(F)F)n1)Nc1ccccc1C(F)(F)F | 9.4 | – | – | – | – | –
COc1cccc(N2CCN(Cc3nc(N)nc(Nc4ccccc4OC)n3)CC2)c1 | – | – | – | – | – | 14.1
Cn1c(/C=C/c2ccc(Cl)cc2)nc2ccccc2c1=O | 9.0 | – | – | – | – | 9.8
Cc1ccc(/C=N\NC(=O)c2cc(OCC(F)(F)F)ccc2OCC(F)(F)F)cc1 | 14 | 28 | – | – | – | 15
CCSc1ccc(-c2cccc([N+](=O)[O-])c2)nn1 | – | – | – | – | – | –
CCN1C(Nc2ccccc2)=NC[C@@H]1C | – | – | – | – | – | 13
O=C(Nc1ccc(Cl)cc1)N1CCC(c2nc(-c3ccccc3Cl)no2)CC1 | 9.0 | – | – | – | – | –
COc1ccc(C)cc1NC(=O)NNC(=O)C1CCC(C(C)(C)C)CC1 (stereo not drawn) | – | – | – | – | – | 13
Cc1ccc(S(C)=O)cc1-n1c(=O)n(Cc2ccccc2)c(=O)c2[nH]cnc21 (stereo not drawn) | – | – | – | 54.5 | 69.2 | –
O=C(CSc1ncnc2c1oc1ccccc12)Nc1cccc(C(F)(F)F)c1 | – | – | – | – | – | –
Brc1ccccc1/C=N/Nc1ccccn1 | 9.4 | – | – | – | – | –
Cc1ccc(-c2nc3sc4c(N)ncnc4c3c3c2CCCC3)cc1 | 8.4 | – | – | – | – | –
Cc1nc(N2CCCCC2C)c2c(C)c(C(=O)Nc3ccccc3C(F)(F)F)sc2n1 (stereo not drawn) | – | – | – | – | – | –
CCN(C[C@H]1N[C@@](Cc2ccccc2)(C(=O)OC)[C@H]2C(=O)N(C)C(=O)[C@@H]12)C(=O)NC(C)C | – | – | – | – | – | –
COc1ccc(NC(=O)c2ccc(-c3ccc(OC)cc3)s2)cc1 | 8.5 | – | – | – | – | –
CC(=O)Nc1ccc(-c2csc(Nc3ccc(Cl)cn3)n2)cc1 | – | – | – | – | – | 10.9
Cn1cc(CN2CCC(C(=O)N3CCCC3)CC2)c(-c2ccccc2F)n1 | – | – | – | – | – | –
Nc1ccccc1-n1c(=O)n(Cc2ccccc2F)c(=O)c2[nH]cnc21 | – | – | – | – | – | –
O=C1CCC/C=C/C[C@@H](CC(=O)N(CCO)Cc2ccccc2)C(=O)NC[C@@H](c2ccccc2)O1 | – | – | – | – | – | –
CCOC(=O)c1cnc2ccc(OCC)cc2c1N1CCN(c2ccccc2OC)CC1 | – | – | 32 | – | – | –
CC(NCc1cc(Br)ccc1OCC(N)=O)C12CC3CC(CC(C3)C1)C2 (stereo not drawn) | – | – | – | – | – | –
SMILES | MC4R ag barr | MOR-DOR ag | MC4R antagonist | HTR5A inv ag | MOR-DOR inv ag | HTR5A ag ctr
NC(=O)CC(NC(=O)c1ccc(Br)cc1)c1ccc(NCc2ccc(F)cc2)c([N+](=O)[O-])c1 (stereo not drawn) | – | – | – | – | – | –
CCn1c(SCC(=O)Nc2sccc2C(N)=O)nnc1C1CC1 | – | – | – | – | – | 12.8
Clc1ccc(C2Nc3cccc4cccc(c34)N2)cc1 | – | – | – | – | – | 14.6
Cc1cc(NC(=O)CN2CCN(S(=O)(=O)c3ccc4ccccc4c3)CC2)no1 | – | – | – | – | – | 10.2
CCCCCCCCn1ccc(=N)cc1 | – | – | – | – | – | –
CCCCn1nc(C(=O)NNC(=O)c2ccncc2)c2ccccc2c1=O | – | – | – | – | – | –
Cc1ccc(S(=O)(=O)Cc2cc(F)c([N+](=O)[O-])cc2[N+](=O)[O-])cc1 | – | – | 31 | – | – | –
O=C(COc1ccc(S(=O)(=O)N2CCOCC2)cc1)Nc1ccccc1F | – | – | – | – | – | –
Cc1ccc(CN2C(=O)N/C(=C\c3ccc(-c4ccc(C(=O)O)cc4C)o3)C2=O)cc1 | – | – | – | – | – | –
CCOC(=O)c1c(NC(=O)CN2C(=O)NC3(CCCCC3C)C2=O)sc(C)c1C (stereo not drawn) | – | – | – | – | – | –
